Test system: MS2 coat protein
Assay: apparent Kd, MS2 coat protein; higher = weaker binding; RNA-MaP array; FMN 200 µM where present
Procedure, shortened: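 Two titrations, one without ligand and one with constant ligand, were run with SNAP-549-labelled MS2 coat protein from 0.7 or 1.5 nM, doubling to 3 µM. The targets were designs transcribed by stalled E. coli RNA polymerase on Illumina sequencing-chip clusters, in 100 mM Tris-HCl pH 7.5, 80 mM KCl, 4 mM MgCl2, BSA, DTT, yeast tRNA and Tween-20. The apparent Kd is the median of filtered per-cluster binding-curve fits, with green signal normalised to red-channel RNA signal and control-cluster median Fmax.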

[1] = designed as: ON switch for flavin mononucleotide, no ligand
[2] = ligand present: flavin mononucleotide, designed as: ON switch for flavin mononucleotide
[3] = designed as: OFF switch for flavin mononucleotide, no ligand
[4] = ligand present: flavin mononucleotide, designed as: OFF switch for flavin mononucleotide

Sequence	apparent Kd [1] [nM]	apparent Kd [2] [nM]	apparent Kd [3] [nM]	apparent Kd [4] [nM]
CCUGGAUCAUGAGGAUAUGGCACCUUAUUGGUGCCAGAAGGCAUGUCUUUUGACAUGAGGAUCACCCAUGUAAUAAAUUCCAGG	933	131		
GGUCGUCAAGUCAGGAUAUCGUUUAGUCGAUGUAACGAGAAGGGACAUGAGGAUCACCCAUGUCGUCUCAUCAG			18.9	24.8
CACAUUUUAACAGGAUAUGUAUGGUUGCUUAUUAUUGCAAAUUCAAUUAUUACAGAAGGGUUAUACAUGAGGAUCACCCAUGUG	26.5	16.8		
UUUGUUGUUGUGAGGAUAUACUGUUUGUUUUGUUUGUAGAAGGUACAUGAGGAUCACCCAUGUUGGUUGUUUUU			26.4	25.1
GUUUACGCAUGAGGAUAUGCUCGCAUUUCAAGAGCAGAAGGUAUGUCUUUAGACAUGAGGAUCACCCAUGUAUUUAUCAUUGUA	187	29.9		
UCGAACGGAAAUAAAGUAAAUAGACAUGAGGAUCACCCAUGUAAGGAUAUGCCUACUAAAAGUAGGCAGAAGGUACGCGUUCGA			17.5	19.2
ACAUGAGGAUCACCCAUGUUAUCCGGGACUUCAAUUGUUUCUAGAAGGCUGUCUGCUUGUUAGUCAGAGGAUAUAGAAUCAAAU			11.4	11
CUGCUCCGUGUAGGAUAUGCAUACAACCAAUAUGCAGAAGGACAUGAGGAUCACCCAUGUAUGUUAUUAUCACGUGAAGCGUCC			22.6	42.9
AUUGUUUUCAUAGGAUAUUGACAUUUAUUUAUUCAAGAAGGAUGAUUACAUGAGGAUCACCCAUGUUAUUAUGGAUUAACUAGU			23.7	43.2
GAUGAGGUAGGAUAUACGAGAAGAUAGGGUAGAUAGAGAACACAUGAGGAUCACCCAUGUAGAAGGACCAGUAG			25.3	55.7
CGGCACCGAGGAUAUACAUGAGGAUCACCCAUGUUUGUUGGGCCCUUAAGAUCUACGUGUAGAAGGUGGGUCGA			131	167
GUCAGCUCGUGAGGAUAUACAACACUGCUUCGGCAGUGUAUUAAGAUCACAUGAGGAUCACCCAUGUAGAAGGCACGAGAUGAU			14.3	237
GUGUACAGAGGAUAUACAGGAGCAUGGAAACAUGCAACCUCACAUGAGGAUCACCCAUGUAGAAGGCUGUACAC			154	81.3
UGUCGGAGCAGAGGAUAUACAUGAGGAUCACCCAUGUAAUAUGAUCUAGCCUGGAAACAGGCAAUGUAGAAGGCUGCUCCGACA			92.6	1020
CAAAGCAGUAAGGAUAUAUGGUAGCCAGUUACCGUAGAAGGUAUAACAUGAGGAUCACCCAUGUCCAUAUGAUU			56.8	57.7
GACAAACAUGAGGAUCACCCAUGUUCAGACGAACAAGGAUAUGUGUGGAAACCAUACUAUACAGAAGGUGUCUGUC	48.6	31.1		
CCCUGAGACUGGUUAAUUGGCUGAUAGGAUAUCCUCGGACAUGAGGAUCACCCAUGUUAACUAUUGGAGAAGGGUCAGCGAAAG	445	181		
UUUUAACAUGAGGAUCACCCAUGUGAGGAUAUCGAAAUUUAUAUUAAUAUUUUUAUAACGAGAAGGCACAUUUU			70.1	75.2
UAUUAUGUUCGAGGAUAUCCGCGAUGCCGACCAGGAGAAGGCGAACAUGAGGAUCACCCAUGUUAUAGAUGACCGGUUACCAAA			23.8	41.2
GGAUAGGACAGAGGAUAUACGUGCUAGAGAUACUACCAAAAUUUCCUCACAUGAGGAUCACCCAUGUAGAAGGCUGUCCUAUCG			180	143
GGAUGUCAAAGACAUCCAAUACGAACAUGAGGAUCACCCAUGUAGGAUAUGCUACUCAAAGAGUAGCAGAAGGACAUGUGUCUU			30.6	164
GCGGUUACGGUUGGCACUUAGCGAGAGGAUAUGGAAAACAAGACAUGAGGAUCACCCAUGUACUAUCAGAAGGCUCGAGCACGC	7.76	5.8		
AGUUGGCGAGGAUAUACAUGAGGAUCACCCAUGUGAGAGAAAAAAAGGAGAAAAAAAAGUAGAAGGCGCUGACA			37.5	120
GGAUGACAAAGUCAUCCUCAACGGACAUGAGGAUCACCCAUGUAGGAUAUGCUACUCAAAGAGUAGCAGAAGGACAUGUGUCUU			37.3	241
GGAUGACAAAGUCAUCCAUUACGAACAUGAGGAUCACCCAUGUAGGAUAUGCUACUCAAAGAGUAGCAGAAGGACAUGUGUCUU			31.2	149
CUUAUGUAAGGAUAUCAGUAGUAAAAAAAUAAAAUUACUACUGAGAAGGUACAUGAGGAUCACCCAUGUCUUUC			113	50.5
CACUGCAAUGUAGGAUAUCGACUGGAAUACAGUCGAGAAGGACAUGAGGAUCACCCAUGUACUAUGAGUGAAUAAUAAGCAGUG			88.9	834
UGUUUUGUACAUGAGGAUCACCCAUGUUAAUAUGUGGUAGUCAGAAGGCAUUGUUUGAGAUAUUAUGAGGAUAUGAUUAGUCUG		43.9		

Sequence	apparent Kd [1] [nM]	apparent Kd [2] [nM]	apparent Kd [3] [nM]	apparent Kd [4] [nM]
AGUAUGCACGCAGGAUAUACAUGAGGAUCACCCAUGUGGAACAGUGUAGUACUAGUUGAUCCUCAGUAGAAGGGCGGUCGAAUA			44.2	56.6
UGGUACUAGGGAGGAUAUGGGAAGAUACAUGAGGAUCACCCAUGUUUAAGAAUGCCGAGAGGCAACUAGAAGGCACUAGUACCU	1100	156		
UGGUACUAGGGAGGAUAUGUGAAGAUACAUGAGGAUCACCCAUGUUUAAGAAUGCCGAGAGGCAACUAGAAGGCCCUAGUACCU	8.5	5.65		
UAUAUAUAGGCAGGAUAUACAUGUAUAUAUAAUUUUUUAUAUAUUAUUACAUGAGGAUCACCCAUGUAGAAGGGCCAUAUUAUA			34.8	51
UUAUUUAGGUAGGAUAUCGAUACCAAUCCCUAUCGAGAAGGGUCUACAUGAGGAUCACCCAUGUUAGCAUGUUU			20.1	21.1
AUUAUUAUAUUAUACAUGAGGAUCACCCAUGUUAUAAGUCAUGAGGAUAUGGUAUUGUAGUUUUUCCAGAAGGCAUUUAACUUA	10.3	6.04		
CAGCGAUAGCUGAACAAUCUAUCUGAGGAUAUUCAUAAAACAUGAGGAUCACCCAUGUAAAAUUGGGAGAAGGCAGAUAGAUUG	12.6	4.69		
CAAAAGUAUAACAAUUUCAAGGCACAGGAUAUGAGUGUGCACAUGAGGAUCACCCAUGUUAUAACUUAGAAGGGUGACCAUUGC	427	368		
CGCUACUACCAGAAGGACAUGAGGAUCACCCAUGUAGGAUAUGGGUUACACGUUCCUGUGUAUUGUUACUACGCUACGUAUGCG	168	11.9		
CCGCGCAUAGGAUAUUAAUCUCACGACAUGAGGAUCACCCAUGUAACUCUGUGUGCGAUCUAAGAAGGGUGGGCUU			28.8	24
GUCAGACGAGGAUAUAGAUUUAAGUACAUGAGGAUCACCCAUGUACAUAUGUAUUUAGAUUUAGAAGGCGUCUGAC			28.2	31.6
GGGUGGCGUAGAGGAUAUAUGGUACAUGAGGAUCACCCAUGUACAUAUGAUGUUCAUGUUUAUGUAUAGAAGGCUACGUCGCUA	10.1	9.76		
UGUUGUUCAGGAUAUGGUGUGUUAUACAUGAGGAUCACCCAUGUGGGUCCUGAUUUGGCGUCAGAAGGGAAUGUUG			486	406
GCACGGUAAGUGAGGAUAUACCUCUGGAUACAGAGGUAGAAGGCACAUGAGGAUCACCCAUGUCUCAGCCGUGC			16.3	78.2
UGGUGACGUGUAGGAUAUGGAGGUGGGUUUUGGCCAGAAGGACAUGAGGAUCACCCAUGUGGUAGAGGGUUGGCGGCGGCCCGU			16.9	15.1
GGUACUCAAAGAGUACCAAUACGAACAUGAGGAUCACCCAUGUAGGAUAUGCUACUCAAAGAGUAGCAGAAGGACAUGUGCCAU			42	282
GCCUUAUCCGUCAGGAUAUACAUUUUUUUUUUGUUGUAGAAGGGACAUGAGGAUCACCCAUGUACAUUACAUUG			25.8	28.9
UAUAUAUAGUAAGGAUAUGUAUUAGUUUUAUAAACAGAAGGUACUGACAUGAGGAUCACCCAUGUUUUAGUGUGGGCAUGUAGA			90	144
GACUUGGCUACAUGAGGAUCACCCAUGUUUGACUGGAUCGAUCAGGAUAUAGUAAUUUGCAACAAUUAGAAGGGAUAUUUACGG	65.9	56.9		
AUAAAUCAUGUAGGAUAUGCGUGGCGAAGCUAUGCAGAAGGACAUGAGGAUCACCCAUGUCGUUCCGUCUGCGUACAGACGGAA			33.8	306
AUUUGACACGUAGGAUAUCGCUCAAAUUUAACACGAGAAGGACGAACAUGAGGAUCACCCAUGUAACAUGGAGUAGUUUAUUUG			76.6	111
GCAUGCAAGUAGAAGGUCGGAUAUUUUGAUAACGAAGGAUAUACAGAAUCAUAUCCACAUGAUAACAUGAGGAUCACCCAUGUA			14.7	15.8
UAUAUAUAGUAAGGAUAUGUAUUAAUGUUAUAAACAGAAGGUACUGACAUGAGGAUCACCCAUGUUUUAGUGUGGGCAUGUAGA			92.1	131
CAGGUAGACUGAGGAUAUACAAAAGACCUAGUCUAUCUAGGUCAAAUCACAUGAGGAUCACCCAUGUAGAAGGCAGUCUGCCUG			16.8	27.3
UUUUAAUAAGAGAAGGAGCACUACAUGAGGAUCACCCAUGUGUUAGUAGUUAGGAUAUUUAAUAACAUGAGGAUCACCCAUGUA	167	74.2		
UCGUCCUCGUGCUAGGAUAUCCAUCGUAAAACAUGAGGAUCACCCAUGUAGAAAUGCGCCUACGAGGAGAAGGAGCGAUGUGGAU	20.6	15.2		
AGUUUACAUGAGGAUCACCCAUGUGAGGAUAUGGAAUCGCUGGCCGUAGCCAGUGGUUCCAGAAGGCGCGUGAU			99	187
